This is an account of results in PMC9071802 (RSC Advances, 2019).

A value given as a limit tells only on which side of the number the result lay.

For this test, the system named is P. aeruginosa MH602 lasB reporter strain (PlasB: gfp(ASV)). Nature of the test: Quorum sensing inhibition assay, GFP fluorescence of lasB reporter strain. As to conditions: for inhibition at 62.5 µM / inhibition at 250 µM / inhibition at 125 µM: Pseudomonas aeruginosa; for inhibition at 62.5 µM: read-out: Percentage inhibition of GFP fluorescence, 62.5 μM; for inhibition at 62.5 µM / inhibition at 250 µM / inhibition at 125 µM / Percentage inhibition of GFP fluorescence: ± standard deviation, NA: no activity; for inhibition at 250 µM: read-out: Percentage inhibition of GFP fluorescence, 250 μM; for inhibition at 125 µM: read-out: Percentage inhibition of GFP fluorescence, 125 μM. Format: cell-based, Pseudomonas aeruginosa. The gist of the method:
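The reporter is a chromosomal lasB promoter–gfp(ASV) fusion responsive to 3-oxododecanoyl-HSL. Cultures were grown overnight in LB10, then diluted 1:100 in ABT with 0.25% tryptone and 0.13% yeast extract plus ampicillin 100 µg mL⁻¹ and gentamicin 20 µg mL⁻¹. Test compound in DMSO was tested at 62.5, 125 or 250 µM, with 1% DMSO controls. Cultures were incubated at 37 °C and shaken briefly before each read. Fluorescence (ex 485/em 535 nm) and OD600 were read every 30 min for 20 h, in triplicate per experiment.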

Regarding `Cc1cc2nc(NC(=O)Cn3cc(CSc4nc5ccccc5[nH]4)nn3)[nH]c2cc1C` [7e, 2-(4-(((1H-Benzo[d]imidazol-2-yl)thio)methyl)-1H-1,2,3-triazol-1-yl)-N-(5,6-dimethyl-1H-benzo[d]imidazol-2-yl)acetamide], the inhibition at 62.5 µM amounted to 15.1 ± 9.82% and the inhibition at 250 µM stood at 16 ± 26.1%.

On to `Cc1cc2nc(NC(=O)CCCc3cn(CC(=O)NC4CCCC4)nn3)[nH]c2cc1C` [12a, 4-(1-(2-(Cyclopentylamino)-2-oxoethyl)-1H-1,2,3-triazol-4-yl)-N-(5,6-dimethyl-1H-benzo[d]imidazol-2-yl)butanamide], for which the inhibition at 62.5 µM was determined as 28.5 ± 7.69%, the inhibition at 125 µM was found to be 34.1 ± 12.6% and the inhibition at 250 µM came to 48.5 ± 5.25%.

For `O=C(Cn1cc(Cn2cc(Cl)ccc2=O)nn1)Nc1nc2ccccc2[nH]1` [6f, N-(1H-Benzo[d]imidazol-2-yl)-2-(4-((5-chloro-2-oxopyridin-1(2H)-yl)methyl)-1H-1,2,3-triazol-1-yl)acetamide], the inhibition at 62.5 µM was 36.1 ± 10.7%, the inhibition at 125 µM was 52.7 ± 11.9% and the inhibition at 250 µM turned out to be 58.8 ± 5.09%.

In the case of `Cc1cc2nc(NC(=O)CCCc3cn(CC(=O)NC4CCCCC4)nn3)[nH]c2cc1C` [12b, 4-(1-(2-(Cyclohexylamino)-2-oxoethyl)-1H-1,2,3-triazol-4-yl)-N-(5,6-dimethyl-1H-benzo[d]imidazol-2-yl)butanamide], the inhibition at 62.5 µM stood at 5.35 ± 10.2%, the inhibition at 125 µM amounted to 9.74 ± 20.7% and the inhibition at 250 µM was determined as 30.8 ± 26.4%.

As to `O=C(CCc1cn(CC(=O)NC2CCCCC2)nn1)Nc1nc2ccccc2[nH]1` [10a, N-(1H-Benzo[d]imidazol-2-yl)-3-(1-(2-(cyclohexylamino)-2-oxoethyl)-1H-1,2,3-triazol-4-yl)propanamide], the inhibition at 62.5 µM is 38.4 ± 7.72%, the inhibition at 125 µM was 42.4 ± 8.46% and the inhibition at 250 µM came to 47.4 ± 2.69%. In addition, the QSI activity (at 62.5–250 μM) is on record as 38–47%.

As to `CCCCCCCCCc1cn(CC(=O)Nc2nc3cc(C)c(C)cc3[nH]2)nn1` [7d, N-(5,6-Dimethyl-1H-benzo[d]imidazol-2-yl)-2-(4-nonyl-1H-1,2,3-triazol-1-yl)acetamide], the inhibition at 62.5 µM turned out to be 37.1 ± 7.75%, the inhibition at 125 µM was 41.6 ± 5.08% and the inhibition at 250 µM was 44.6 ± 3.87%.

Regarding `O=C(Cn1cc(-c2ccc(C(F)(F)F)cc2)nn1)Nc1nc2ccccc2[nH]1` [6o, N-(1H-Benzo[d]imidazol-2-yl)-2-(4-(4-(trifluoromethyl)phenyl)-1H-1,2,3-triazol-1-yl)acetamide], the inhibition at 62.5 µM was determined as 57.5 ± 7.73%, the inhibition at 125 µM was 59.9 ± 7.99% and the inhibition at 250 µM worked out at 64.2 ± 7.3%.

Regarding `O=C(Cn1cc(-c2ccc(Br)cc2)nn1)Nc1nc2ccccc2[nH]1` [6j, N-(1H-Benzo[d]imidazol-2-yl)-2-(4-(4-bromophenyl)-1H-1,2,3-triazol-1-yl)acetamide], the inhibition at 62.5 µM was 45.7 ± 5.44%, the inhibition at 125 µM is 46.2 ± 8.52% and the inhibition at 250 µM came out at 50.7 ± 10.9%.

Turning to `Cc1cc2nc(NC(=O)Cn3cc(-c4ccc(Br)cc4)nn3)[nH]c2cc1C` [7h, 2-(4-(4-Bromophenyl)-1H-1,2,3-triazol-1-yl)-N-(5,6-dimethyl-1H-benzo[d]imidazol-2-yl)acetamide], the inhibition at 62.5 µM worked out at 31.2 ± 5.02%, the inhibition at 125 µM is 44.7 ± 14.3% and the inhibition at 250 µM amounted to 57.6 ± 7.43%.

Regarding `O=C1C=C(Br)/C(=C/Br)O1` [Furanone 30, reference compound], the “Percentage inhibition of GFP fluorescence” value (“Percentage inhibition” for short) (62.5 μM) is given as 77.33 ± 2.00%, the “Percentage inhibition” value (125 μM) is 83.02 ± 3.15% and the “Percentage inhibition” value (250 μM) stood at 86.86 ± 1.18%.

As to `CCCCCc1cn(CC(=O)Nc2nc3cc(C)c(C)cc3[nH]2)nn1` [7b, N-(5,6-Dimethyl-1H-benzo[d]imidazol-2-yl)-2-(4-pentyl-1H-1,2,3-triazol-1-yl)acetamide], the inhibition at 62.5 µM was 16.9 ± 5.74%, the inhibition at 125 µM turned out to be 20.2 ± 11.5% and the inhibition at 250 µM amounted to 26.6 ± 20.8%.

`COc1ccc(-c2cn(CC(=O)Nc3nc4ccccc4[nH]3)nn2)cc1` [6n, N-(1H-Benzo[d]imidazol-2-yl)-2-(4-(4-methoxyphenyl)-1H-1,2,3-triazol-1-yl)acetamide]: the inhibition at 125 µM is 5.16 ± 16.6% and the inhibition at 250 µM was found to be 20 ± 14%.

As to `O=C(CCCc1cn(CC(=O)NC2CCCCC2)nn1)Nc1nc2ccccc2[nH]1` [11b, N-(1H-Benzo[d]imidazol-2-yl)-4-(1-(2-(cyclohexylamino)-2-oxoethyl)-1H-1,2,3-triazol-4-yl)butanamide], the inhibition at 250 µM amounted to 12.9 ± 20.2%.

Consider `O=C(Cn1cc(-c2ccccc2)nn1)Nc1nc2ccccc2[nH]1` [6g, N-(1H-Benzo[d]imidazol-2-yl)-2-(4-phenyl-1H-1,2,3-triazol-1-yl)acetamide], for which the inhibition at 62.5 µM turned out to be 15.1 ± 5.83%, the inhibition at 125 µM amounted to 17.4 ± 22% and the inhibition at 250 µM worked out at 46 ± 10.2%.

As to “N-(1H-Benzo[d]imidazol-2-yl)-2-(4-nonyl-1H-1,2,3-triazol-1-yl)acetamide [6e]”, the “Percentage inhibition” value reads like this: (62.5 μM) 24.87 ± 6.69%; (125 μM) 37.20 ± 6.71%; (250 μM) 41.31 ± 7.90%.

Consider `O=C(Cn1cc(-c2cccc([N+](=O)[O-])c2)nn1)Nc1nc2ccccc2[nH]1` [6q, N-(1H-Benzo[d]imidazol-2-yl)-2-(4-(3-nitrophenyl)-1H-1,2,3-triazol-1-yl)acetamide], for which the inhibition at 62.5 µM amounted to 28.2 ± 10.2%, the inhibition at 125 µM is 36 ± 6.13% and the inhibition at 250 µM is 39.4 ± 5.14%.

Regarding `Cc1cc2nc(NC(=O)Cn3cc(Cn4cc(Cl)ccc4=O)nn3)[nH]c2cc1C` [7f, 2-(4-((5-Chloro-2-oxopyridin-1(2H)-yl)methyl)-1H-1,2,3-triazol-1-yl)-N-(5,6-dimethyl-1H-benzo[d]imidazol-2-yl)acetamide], the inhibition at 62.5 µM amounted to 26.1 ± 7.69%, the inhibition at 125 µM stood at 29 ± 13.6% and the inhibition at 250 µM was 36.8 ± 7.9%.

As to `Cc1cc2nc(NC(=O)Cn3cc(-c4ccccc4)nn3)[nH]c2cc1C` [7g, N-(5,6-Dimethyl-1H-benzo[d]imidazol-2-yl)-2-(4-phenyl-1H-1,2,3-triazol-1-yl)acetamide], the inhibition at 62.5 µM was 28.5 ± 8.41%, the inhibition at 125 µM was 29.9 ± 17.4% and the inhibition at 250 µM is 47.6 ± 14.4%.

For the compound `COc1ccc(-c2cn(CC(=O)Nc3nc4cc(C)c(C)cc4[nH]3)nn2)cc1` [7k, N-(5,6-Dimethyl-1H-benzo[d]imidazol-2-yl)-2-(4-(4-methoxyphenyl)-1H-1,2,3-triazol-1-yl)acetamide], the inhibition at 62.5 µM came to 20.4 ± 2.59%, the inhibition at 125 µM was found to be 24.3 ± 23.3% and the inhibition at 250 µM is > 40%. Besides, the “Percentage inhibition” value (250 μM, 250 µM) is recorded as 40.82 ± 23.41%.

For the compound `O=C(Cn1cc(-c2ccc(F)cc2)nn1)Nc1nc2ccccc2[nH]1` [6h, N-(1H-Benzo[d]imidazol-2-yl)-2-(4-(4-fluorophenyl)-1H-1,2,3-triazol-1-yl)acetamide], the inhibition at 62.5 µM came to 49 ± 12.3%, the inhibition at 125 µM amounted to 54.9 ± 2.42% and the inhibition at 250 µM came out at 56.1 ± 1.77%.

As to `CCCCCCCCCc1cn(CC(=O)Nc2nc3ccccc3[nH]2)nn1` [6d, N-(1H-Benzo[d]imidazol-2-yl)-2-(4-nonyl-1H-1,2,3-triazol-1-yl)acetamide], the inhibition at 62.5 µM amounted to 30.6 ± 7.62%, the inhibition at 125 µM was found to be 41.9 ± 4.5% and the inhibition at 250 µM is 48.5 ± 12.7%.

For `CCCc1cn(CC(=O)Nc2nc3ccccc3[nH]2)nn1` [6a, N-(1H-Benzo[d]imidazol-2-yl)-2-(4-propyl-1H-1,2,3-triazol-1-yl)acetamide], the inhibition at 62.5 µM stood at 25.1 ± 0.37%, the inhibition at 125 µM is 35.3 ± 20.4% and the inhibition at 250 µM was 50.5 ± 11.8%.

With `Cc1cc2nc(NC(=O)Cn3cc(-c4cccc([N+](=O)[O-])c4)nn3)[nH]c2cc1C` [7n, N-(5,6-Dimethyl-1H-benzo[d]imidazol-2-yl)-2-(4-(3-nitrophenyl)-1H-1,2,3-triazol-1-yl)acetamide], the inhibition at 62.5 µM came to 34.2 ± 7.43%, the inhibition at 125 µM was 34.4 ± 14.1% and the inhibition at 250 µM came out at 46.7 ± 4.87%.

With `O=C(Cn1cc(CCC(=O)Nc2nc3ccccc3[nH]2)nn1)Nc1ccccn1` [10b, N-(1H-Benzo[d]imidazol-2-yl)-3-(1-(2-oxo-2-(pyridin-2-ylamino)ethyl)-1H-1,2,3-triazol-4-yl)propanamide], the inhibition at 62.5 µM was 4.4 ± 2.93%, the inhibition at 125 µM stood at 15.6 ± 7.17% and the inhibition at 250 µM amounted to 28.5 ± 17.5%.

In the case of `O=C(CCCc1cn(-c2ccc([N+](=O)[O-])cc2)nn1)Nc1nc2ccccc2[nH]1` [11d, N-(1H-Benzo[d]imidazol-2-yl)-4-(1-(4-nitrophenyl)-1H-1,2,3-triazol-4-yl)butanamide], the inhibition at 62.5 µM was determined as 21.2 ± 1.76%, the inhibition at 125 µM is 21.4 ± 2.62% and the inhibition at 250 µM is 39.4 ± 4.6%.

Regarding `O=C(Cn1cc(-c2ccc(O)cc2)nn1)Nc1nc2ccccc2[nH]1` [6m, N-(1H-Benzo[d]imidazol-2-yl)-2-(4-(4-hydroxyphenyl)-1H-1,2,3-triazol-1-yl)acetamide], the inhibition at 62.5 µM is 34.4 ± 4.97%, the inhibition at 125 µM was 45.7 ± 6.21% and the inhibition at 250 µM came to 58.4 ± 7.75%.

On to `O=C(CCCc1cn(CC(=O)NC2CCCC2)nn1)Nc1nc2ccccc2[nH]1` [11a, N-(1H-Benzo[d]imidazol-2-yl)-4-(1-(2-(cyclopentylamino)-2-oxoethyl)-1H-1,2,3-triazol-4-yl)butanamide], for which the inhibition at 62.5 µM came to 42.3 ± 10.3%, the inhibition at 125 µM was found to be 45.9 ± 8.18% and the inhibition at 250 µM amounted to 51.2 ± 7.1%.

As usually defined, the inhibition is the share of the control response that was lost under treatment.
